The source of these data is ChEMBL document CHEMBL1157813, “Novel irreversible fluorescent probes targeting the 18 kDa translocator protein: synthesis and biological characterization” (J Med Chem, 2010).

Active and inactive are the calls of the source. The rule behind the calls is not given here.

Assay [1] has as its target Translocator protein (Homo sapiens) (UniProt P30536). Put plainly: Irreversible binding affinity to TSPO in human U87MG cells at 100 to 500 nM after 20 mins in presence of 10 uM Ro5-4864. The class given is cell-based. The note with it: U-87MG ATCC. A digest of the protocol: (§1)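 U87MG cells grown in RPMI 1640 with 10% FBS, seeded at 4 × 10^4 cells/well for 24 h. Some wells pretreated with 10 μM Ro 5-4864, then given probe (100, 250, 500 nM) for 20 or 90 min at 37 °C, 5% CO2. Four washes in medium with cysteine, then PBS. Fluorescence read at Ex 485/Em 535 nm. Mean ± SEM, at least three experiments in duplicate.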

The target of assay [2] is T1, Translocator protein (Rattus norvegicus, UniProt P16257). The assay can be described thus: Irreversible binding affinity to TSPO in rat kidney mitochondrial membrane. The class given is cell membranes. A digest of the protocol:
(§2)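 Rat kidney membranes preincubated with ligand (1 nM to 1 μM) for 0, 10, 30, 60, 90 or 180 min in binding buffer. Stopped with ice-cold 50 mM Tris/HCl pH 7.4, centrifuged 13000g 15 min at 4 °C, pellets washed twice. Residual [3H]Ro 5-4864 binding then measured at 65 μg protein/tube. ln B/B0 plotted against time. Kd and K2 taken from a 1/Kobs vs 1/[D] plot. Duplicates, three experiments.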

Assay [3] has as its target Translocator protein (Rattus norvegicus) (UniProt P16257). The assay can be described thus: Displacement of [3H]Ro5-4864 from TSPO in rat kidney mitochondrial membrane at 1 to 1000 nM. Format: cell membranes. The note with it: TDE = time-dependent effect. A digest of the protocol: as §2
A general note: Displacement assays read how much labelled ligand stays bound in the presence of the test substance.

Assay [4] deals with Translocator protein (Homo sapiens) (UniProt P30536). The assay can be described thus: Irreversible binding affinity to TSPO in human U87MG cells at 100 to 500 nM after 90 mins in presence of 10 uM Ro5-4864. The note with it: U-87MG ATCC. The class given is cell-based. The method, boiled down:
as §1

Assay [5] addresses T1, Translocator protein. The assay can be described thus: Displacement of [3H]Ro5-4864 from TSPO in rat kidney mitochondrial membrane. Format: cell membranes. The method, boiled down:
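IC50 and Ki taken from displacement curves. Bound radioactivity expressed as percent of specific binding. Triplicate determinations pooled from three independent experiments.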

For assay [6], the target named is Translocator protein (Rattus norvegicus) (UniProt P16257). Put plainly: Displacement of [3H]Ro5-4864 from TSPO in rat kidney mitochondrial membrane after 180 mins. The class given is cell membranes. The method, boiled down: as §2
Chain of Translocator protein (Rattus norvegicus) (P16257 whole entry, looked up): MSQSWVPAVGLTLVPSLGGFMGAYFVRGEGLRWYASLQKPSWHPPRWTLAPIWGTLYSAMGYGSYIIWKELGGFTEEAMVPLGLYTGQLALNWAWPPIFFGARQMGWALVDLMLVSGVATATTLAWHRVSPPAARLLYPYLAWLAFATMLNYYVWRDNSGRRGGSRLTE

T1 sequence (P16257 whole entry, looked up): as above
Chain of Translocator protein (Homo sapiens) (P30536 whole entry): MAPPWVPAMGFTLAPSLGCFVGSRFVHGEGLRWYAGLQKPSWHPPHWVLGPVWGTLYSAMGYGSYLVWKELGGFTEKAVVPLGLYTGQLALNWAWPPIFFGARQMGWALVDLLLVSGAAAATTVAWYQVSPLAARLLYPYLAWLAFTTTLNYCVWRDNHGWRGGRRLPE

As for `O=C(NCCCCCCNc1ccc([N+](=O)[O-])c2nonc12)C(=O)c1c(-c2ccccc2)[nH]c2ccc(N=C=S)cc12`, the result in assay [1] was inactive. At Translocator protein [2], the affinity, expressed as Kd, was 8.31 nM. In addition, in assay [3], the Activity result was “tde”. The result in assay [4] was Active. At Translocator protein [5], this compound returned an IC50 of 42.2 nM and a Ki of 37.6 nM. The Activity result in assay [6] was “Dose-dependent effect”.
On Translocator protein [2], `CCCCCCN(CCCCCC)C(=O)C(=O)c1c(-c2ccccc2)[nH]c2ccc(N=C=S)cc12` returned a Kd of 5.07 nM. For the same compound, the Activity entry in assay [3] was “tde”. At Translocator protein [5], the IC50 came to 59.7 nM and the affinity, expressed as Ki, was 49.5 nM. Besides, the Activity entry in assay [6] was “Dose-dependent effect”.
As for `CCCN(CCC)C(=O)C(=O)c1c(-c2ccccc2)[nH]c2ccc(N=C=S)cc12`, the affinity on Translocator protein [2], expressed as Kd, was 3.17 nM. Also, the Activity entry in assay [3] was “tde”. In addition, on Translocator protein [5], the half-maximal inhibitory concentration (IC50) stood at 45.6 nM and the Ki is 37.9 nM. Moreover, in assay [6], the Activity result was “Dose-dependent effect”.

What is called Kd is the constant that tells how readily two partners part at equilibrium. Usually IC50 stands for the midpoint of a concentration-inhibition curve. High values mean lower potency, low ones higher potency. The Ki is a dissociation constant, usually derived from enzyme kinetics or from competition with a known ligand. Lower therefore signals higher affinity.
